Test results: the EternaBench riboswitch data

Tested on: MS2 coat protein
Experiment: apparent Kd, MS2 coat protein; higher = weaker binding; RNA-MaP array; FMN 200 µM where present
Summary of the method: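 The apparent Kd comes from binding curves fitted cluster by cluster, filtered, and summarised as a median. Those curves followed SNAP-549-labelled MS2 coat protein from 0.7 or 1.5 nM, doubling to 3 µM, on Illumina sequencing-chip clusters where stalled E. coli RNA polymerase had transcribed the designs, without and then with constant ligand. The buffer was 100 mM Tris-HCl pH 7.5, 80 mM KCl, 4 mM MgCl2, BSA, DTT, yeast tRNA and Tween-20, and green signal was normalised to red-channel RNA signal and control-cluster median Fmax.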

[1] = designed as: ON switch for flavin mononucleotide, no ligand
[2] = ligand present: flavin mononucleotide, designed as: ON switch for flavin mononucleotide
[3] = designed as: OFF switch for flavin mononucleotide, no ligand
[4] = ligand present: flavin mononucleotide, designed as: OFF switch for flavin mononucleotide

## ACCACAGACCAGAAGGGUGAUCGGCCAUGAUACACAGGAUAUGGUCACAUGAGGAUCACCCAUGUAUGGGUUGUGUGACCCAGC
[1]
  apparent Kd: 70 nM
[2]
  apparent Kd: 91.7 nM

## GAUAAGGGAGGAUAUACGGAACGGUUUAUGCUCAGUGAGGCACAUGAGGAUCACCCAUGUAGAAGGCCCGACAG
[3]
  apparent Kd: 28.2 nM
[4]
  apparent Kd: 120 nM

## UUGGACGUCGUAGGAUAUGUAGGAUAUUCCUACAUGAGGAUCACCCAUGUUGACAUGGAAGAAGGACAGACGGACGAUGUCCAU
[1]
  apparent Kd: 337 nM
[2]
  apparent Kd: 8.52 nM

## GGUUGACAAAGUCAACCUAAACGAACAUGAGGAUCACCCAUGUAGGAUAUGCUACUCAAAGAGUAGCAGAAGGACAUGUGCCUU
[3]
  apparent Kd: 37.6 nM
[4]
  apparent Kd: 273 nM

## GAGAAGUCAGGAUAUGCAUGGCGGGACUUGCGUCGUGGCGUGCAGAAGGGACAUGAGGAUCACCCAUGUAAAGC
[3]
  apparent Kd: 45.4 nM
[4]
  apparent Kd: 39.5 nM

## AGGGAGUUAGGAUAUGCUGCUCGUCACUUGCGUGAUGAGUAGCAGAAGGAACAUGAGGAUCACCCAUGUAAAAA
[3]
  apparent Kd: 31.2 nM
[4]
  apparent Kd: 30.3 nM

## CUGAGUAGUCAGGAUAUGCUGUACAAAAGUACAGCAGAAGGGAUUACAUGAGGAUCACCCAUGUUUACUUCAUG
[3]
  apparent Kd: 44.8 nM
[4]
  apparent Kd: 209 nM

## GAAAAGGUAGGAUAUACGAAAAAAAAGGGUAGAAAAAAAAAACAUGAGGAUCACCCAUGUAGAAGGACCAAAAG
[3]
  apparent Kd: 39.6 nM
[4]
  apparent Kd: 93.2 nM

## AAUUUAAAGGGAGGAUAUACAUGAGGAUCACCCAUGUAAUCAUAUGAUAUUUUUUUUGUAUGAGUGUAGAAGGCCCAAAUAAAA
[3]
  apparent Kd: 7.72 nM
[4]
  apparent Kd: 9.3 nM

## CUUUUGUGAGGAUAUUUGUAGUAAAUAAAUAAAAUUACUACUGAGAAGGCACAUGAGGAUCACCCAUGUUCCUC
[3]
  apparent Kd: 24.3 nM
[4]
  apparent Kd: 156 nM

## UGUUAAUAUCGAGGAUAUGUCUAGACACAUGAGGAUCACCCAUGUAUGUGUAUAGAAGGCGAUAUUAACAGCAUGUUACAUGCU
[1]
  apparent Kd: 39.9 nM
[2]
  apparent Kd: 17.5 nM

## GUAGCAUACCGAGGAUAUUCAGGGCGUGGAUAUACAUGAGGAUCACCCAUGUGGCGGAAGCCUAGGGAGAAGGCGGAAUGCUAC
[1]
  apparent Kd: 21.3 nM
[2]
  apparent Kd: 16.8 nM

## GCUGCAUGCAGAGGAUAUGACACAUGAGGAUCACCCAUGUAAUAAAUGAGAAUUUCGAAUGUAACUCAGAAGGCUGCAUGCAGC
[3]
  apparent Kd: 54.2 nM
[4]
  apparent Kd: 186 nM

## UUGAGGUCAGGAUAUGCAUGGCGGGACUUGCGUCGUGGCGUGGAGAAGGGACAUGAGGAUCACCCAUGUGGAGA
[3]
  apparent Kd: 83.5 nM
[4]
  apparent Kd: 81.6 nM

## CCAUAUAACUGAGGAUAUACUCACCACUAACAUGUAGAAGGCAGACAUGAGGAUCACCCAUGUGAUUUCUCAAUAUUAUACAUC
[3]
  apparent Kd: 901 nM
[4]
  apparent Kd: 658 nM

## AAACCCUGAGGAUAUACAUAACAACAAAGCCUCACGUGCCAACAUGAGGAUCACCCAUGUAGAAGGCAGGCCAA
[3]
  apparent Kd: 12.8 nM
[4]
  apparent Kd: 41.7 nM

## AGCGUCGGCACAGGAUAUGAGAUGCCGGCAGACAUGAGGAUCACCCAUGUAAGCGACCCAGGCAGUCAGAAGGGUGAUCGACAA
[1]
  apparent Kd: 121 nM
[2]
  apparent Kd: 65 nM

## CGCAAUAUACAGAAGGAGUUAUUUAGAGGAUUACUAGGAUAUGUUCACAUGAGGAUCACCCAUGUCAUAUUGGGAUUUAUUGCG
[3]
  apparent Kd: 10 nM
[4]
  apparent Kd: 10.3 nM

## CCGGCUUACUAGGAUAUAGGAGUCGAUAGACACCUAGAAGGAGUAACAUGAGGAUCACCCAUGUGUCCUACCGG
[3]
  apparent Kd: 22.1 nM
[4]
  apparent Kd: 86 nM

## GGGCCGAUAGGAUAUACAUGAGGAUCACCCAUGUAUGCUUAGAAGCGGCAAUCCUUAUGUAGAAGGGUCAGGCU
[3]
  apparent Kd: 37.1 nM
[4]
  apparent Kd: 33.4 nM

## CUUUUGUGAGGAUAUCAGUAGUUAAAAAAUAAAAUUACUACUGAGAAGGCACAUGAGGAUCACCCAUGUUCCUC
[3]
  apparent Kd: 42.5 nM
[4]
  apparent Kd: 308 nM

## GCCAACUCGUGAGGAUAUGGCACCUUAUUGGUGCCAGAAGGCAUGUCAAUUGACAUGAGGAUCACCCAUGUAUUAUAGUUGGCA
[1]
  apparent Kd: 563 nM
[2]
  apparent Kd: 88.2 nM

## AAGCAUUGGCUUCUCAUCUACAUGAGGAUCACCCAUGUCGGGAGAAGGAGGCUUUGACGACUAGCCUAGGAUAUCCUAACGUGC
[3]
  apparent Kd: 5.65 nM
[4]
  apparent Kd: 6.15 nM

## AUAUUAUUGAUCCAUUUUUUCAACAUGAGGAUCACCCAUGUGCAGGAUAUCGUGAUUAUUAUCAACGAGAAGGGCAAAUUCAUU
[3]
  apparent Kd: 76.5 nM
[4]
  apparent Kd: 234 nM

## GGAUAGUGAGGAUAUGCAUACGGUGUAAGUCCCAGAUCGAAACAUGAGGAUCACCCAUGUAGAAGGCGCAAAAC
[3]
  apparent Kd: 23.6 nM
[4]
  apparent Kd: 75.5 nM

## AAAAGACAUGAGGAUCACCCAUGUAAAGACAUAGGAGGAUAUGUCUUGAAAAAAGACUUGACAGAAGGCCUUUGUC
[1]
  apparent Kd: 23.8 nM
[2]
  apparent Kd: 20.8 nM

## AAACUGCAGAAGAUAAUAAUGAAUACAUGAGGAUCACCCAUGUAGGAUAUCGUCAGGAAUACUGACGAGAAGGACAUACUGCAG
[3]
  apparent Kd: 14.3 nM
[4]
  apparent Kd: 15.6 nM

## AGGAAACAUGAGGAUCACCCAUGUAAAAGGUGGUUAGGAUAUGCGAAAAGAAAAAGAAAAGCAGAAGGGACAAGAA
[1]
  apparent Kd: 487 nM
[2]
  apparent Kd: 485 nM

## CUGAGGUGUCAAGGAUAUGCUACCGUUUCGGUAGCAGAAGGUGAUCACAUGAGGAUCACCCAUGUAUGCAUGCGUGAGCGUGCU
[1]
  apparent Kd: 39.5 nM
[2]
  apparent Kd: 55.4 nM

## GCCUAUUCGUGCAGUUAAGGAGCUCAGGAUAUCGCAAUAACAUGAGGAUCACCCAUGUCCGAAUACGAGAAGGGAGGUCCGACG
[1]
  apparent Kd: 140 nM
[2]
  apparent Kd: 13.9 nM

## UAAUAAUAAUAAUAAUCCUGCAUACAUGAGGAUCACCCAUGUAAGGAUAUCGUCAGGAAUACUGACGAGAAGGUACAUAGCAGG
[3]
  apparent Kd: 15.8 nM
[4]
  apparent Kd: 19.3 nM

## UACGGACAUGAGGAUCACCCAUGUGAGGAUAUCGGUACCGAUAGCAUAAUCUGCUCGGCGAGAAGGCACAGCGU
[3]
  apparent Kd: 29.8 nM
[4]
  apparent Kd: 42.8 nM

## GGCGAACAGGCUAACAUGAGGAUCACCCAUGUGGACUCAUGGUAGGAUAUGCUCAUCAAAGAUGAGCAGAAGGGCCGGUGAGCC
[1]
  apparent Kd: 54.8 nM
[2]
  apparent Kd: 463 nM

## UGUGGGAGUCAGAAGGAGUAUUCUACAUGAGGAUCACCCAUGUCUGGUACUAGGAUAUGGGUCUGGACGGACUAAGGUCCCGUA
[1]
  apparent Kd: 753 nM
[2]
  apparent Kd: 196 nM

## GAGGUACGAGGAUAUACAUAGAUACAGACACAUGUUCAAGUACAUGAGGAUCACCCAUGUAGAAGGCGUAUAUC
[3]
  apparent Kd: 30.1 nM
[4]
  apparent Kd: 44.9 nM

## CGCUAAGAGAACUAUUCGAGAAGACAUGAGGAUCACCCAUGUAGAAGGACAACGGAAUAAACGUUGUAGGAUAUACACUUAGCG
[3]
  apparent Kd: 9.36 nM
[4]
  apparent Kd: 8.97 nM

## CCGGGACAUGAGGAUCACCCAUGUUUCGUUUGUAGUAAAACACAGGAUAUGAUGAAACAGGUUUCUCAGAAGGGUGUUCCGAAA
[1]
  apparent Kd: 81.3 nM
[2]
  apparent Kd: 55.3 nM

## CCGGCUUAGGAGGAUAUGGGAGUCGAUAGACACCCAGAAGGCCUAACAUGAGGAUCACCCAUGUGUCCUACCGG
[3]
  apparent Kd: 23.4 nM
[4]
  apparent Kd: 109 nM

## AAUAUAAAGAGCUGGUAACUCAAAACAUGAGGAUCACCCAUGUAGGAUAUCAGCACGAUAAGUGCUGAGAAGGACAUCCAGCUC
[3]
  apparent Kd: 16.5 nM
[4]
  apparent Kd: 17.2 nM

## UUUAGUUCAGGAUAUGUAGAUUUUAACAUGAGGAUCACCCAUGUAGAUCCUGAAUUAACUACAGAAGGGAACAUUC
[3]
  apparent Kd: 17.1 nM
[4]
  apparent Kd: 44.2 nM

## GGAGAUACAUGAGGAUCACCCAUGUAGGAUAUAUAGUAUAUAUAUAGCGAAAGCUAUAUAUAUAUAUAGAAGGGCGUACACACC
[3]
  apparent Kd: 7.67 nM
[4]
  apparent Kd: 8.02 nM

## UUACUACAUGAGGAUCACCCAUGUCAGGAUAUUGUUUAUACCUUGGAAUACGUGUCAACAAGAAGGGACUAUAU
[3]
  apparent Kd: 22.9 nM
[4]
  apparent Kd: 23.4 nM

## GCACGUGGACAGAAGGCGACAUGAGGAUCACCCAUGUUGGCUCGGGUAUGACCAAUCCGCAUGAUCGAGGAUAUGUCUGCGGGC
[3]
  apparent Kd: 264 nM
[4]
  apparent Kd: 15.9 nM

## UAUAUAUAGGCAGGAUAUACAUGAAUAUAUAUAAUAUAGUAUGAUGUAACAUGAGGAUCACCCAUGUAGAAGGGCCAAUAUAUA
[3]
  apparent Kd: 36.2 nM
[4]
  apparent Kd: 83.9 nM

## AAAAUGUGAGGAUAUCCGAAGGCGUCUGAUAGACGAGGCUAGGAGAAGGCACAUGAGGAUCACCCAUGUAAAAA
[3]
  apparent Kd: 46.6 nM
[4]
  apparent Kd: 95.1 nM

## GGAUAGGACAGAGGAUAUACGUGCUAAAGAUACUAGCAAAAUUUCCUCACAUGAGGAUCACCCAUGUAGAAGGCUGUCCUAUCG
[3]
  apparent Kd: 17.8 nM
[4]
  apparent Kd: 466 nM

## UCGGGCAACCGAAAUAGGACGGCUGAGGAUAUGACAUGAGGAUCACCCAUGUACAGGGCCACAGGUCAGAAGGCAGCCUUUUGG
[3]
  apparent Kd: 161 nM
[4]
  apparent Kd: 36.5 nM

## AUAGUAUAGCAAGGAUAUCGAUUUAGUUUGUUACGAGAAGGUGCUUUAGUUUAUACCUCUUGUUUACAUGAGGAUCACCCAUGU
[3]
  apparent Kd: 23.1 nM
[4]
  apparent Kd: 20.6 nM
